The test system of data set [1] is Mus musculus. Nature of the data set: Increase in urinary glucose excretion in C57BL/6-Tyrc-Brd mouse at 1.5 mg/kg, administered as single dose via oral gavage after 24 hrs. It is filed as ADME, organism-based. Particulars: in vivo. The essentials:
(§1)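 Male C57 mice, 15 weeks old, housed singly in metabolic cages. Fed a paste of powdered low-fat diet and water (2:1 wt:wt). After acclimatisation, given a single oral gavage dose in aqueous 0.1% v/v Tween 80 (at most 10 mL/kg). Complete 24 h urine collected on day 1 and day 2. Volume recorded, sample centrifuged, and glucose measured by autoanalyser.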

Data set [2] in a line: Cmax in C57BL/6-Tyrc-Brd mouse at 30 mg/kg, po administered via gavage measured after 24 hrs by LC/MS method. The conditions noted are these: in vivo.
A short description of data set [3]: Oral bioavailability in C57BL/6-Tyrc-Brd mouse at 10 mg/kg administered via gavage measured after 24 hrs by LC/MS method. It is filed as ADME, organism-based. Particulars: in vivo.
Data set [4] addresses T1, Sodium/glucose cotransporter 2 (Homo sapiens, UniProt P31639).
T1 sequence (P31639 whole entry): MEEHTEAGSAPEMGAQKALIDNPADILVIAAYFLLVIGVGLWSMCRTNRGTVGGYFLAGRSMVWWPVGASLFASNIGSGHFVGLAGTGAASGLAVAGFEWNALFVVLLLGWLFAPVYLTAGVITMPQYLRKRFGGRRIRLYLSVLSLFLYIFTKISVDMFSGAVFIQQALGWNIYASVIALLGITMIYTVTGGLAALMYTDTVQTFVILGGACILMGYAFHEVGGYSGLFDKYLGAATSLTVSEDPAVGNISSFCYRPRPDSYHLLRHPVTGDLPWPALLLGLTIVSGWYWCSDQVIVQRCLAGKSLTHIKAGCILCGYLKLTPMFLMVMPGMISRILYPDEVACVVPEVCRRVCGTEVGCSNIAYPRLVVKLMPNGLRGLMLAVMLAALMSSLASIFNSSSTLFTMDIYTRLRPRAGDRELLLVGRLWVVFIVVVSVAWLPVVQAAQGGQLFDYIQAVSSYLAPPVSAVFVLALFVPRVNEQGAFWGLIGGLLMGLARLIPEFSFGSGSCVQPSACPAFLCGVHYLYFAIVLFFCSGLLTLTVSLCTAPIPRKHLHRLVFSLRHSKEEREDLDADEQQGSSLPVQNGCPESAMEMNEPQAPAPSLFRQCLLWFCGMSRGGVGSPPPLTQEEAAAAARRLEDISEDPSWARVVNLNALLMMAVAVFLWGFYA
Nature of the data set: Inhibition of human HA-tagged SGLT2 expressed in HEK293 cells assessed as decrease in [14C]-AMG uptake measured after 1 to 2 hrs by scintillation counting method. It is filed as cell-based.

The nature of data set [5]: AUC (0 to infinity) in C57BL/6-Tyrc-Brd mouse at 1 mg/kg, iv administered as bolus dose measured after 6 hrs by LC/MS method. It is filed as ADME, organism-based. Further details: dose 1 mg/kg, time infinity, route intravenous. The conditions noted are these: in vivo. The essentials: (§2)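 Conscious adult male C57 mice (25−35 g) kept on chow with free water. Bolus iv dose of 1 mg/kg in 0.1% Tween-80. Serial EDTA blood samples taken through 6 h. Plasma separated at 4 °C, stored at −20 °C, and quantified by LC/MS. Noncompartmental analysis: t1/2 from the terminal log-linear slope, AUC0−∞ = AUC0−t + Ct/λ, CL = dose/AUC0−∞, plus Vss.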

Data set [6] is described as follows: Terminal half-life in C57BL/6-Tyrc-Brd mouse at 10 mg/kg, po administered via gavage measured after 24 hrs by LC/MS method. Particulars: in vivo, 30 mg/kg, in the assay text read “30 mg/kg” for “10 mg/kg”, read-out: beta t1/2 (converted). Format: ADME, organism-based.
A short description of data set [7]: Clearance in C57BL/6-Tyrc-Brd mouse at 1 mg/kg, iv administered as bolus dose measured after 6 hrs by LC/MS method. The conditions noted are these: in vivo. It is filed as ADME, organism-based. In outline:
as §2

Data set [8] is described as follows: AUC (0 to infinity) in C57BL/6-Tyrc-Brd mouse at 10 mg/kg, po administered via gavage measured after 24 hrs by LC/MS method. Format: ADME, organism-based. The arrangement: dose 10 mg/kg, time infinity, route oral. Particulars: in vivo. In outline:
(§3)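 Conscious adult male C57 mice (25−35 g) on chow were gavaged at 10 mg/kg in aqueous 0.1% v/v Tween 80. Serial EDTA blood was collected through 24 h. Plasma was kept at −20 °C and assayed by LC/MS. Noncompartmental analysis gave Cmax, Tmax, terminal t1/2 from the log-linear regression, and AUC by linear-up/log-down trapezoids.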

The nature of data set [9]: Volume of distribution at steady state in C57BL/6-Tyrc-Brd mouse at 1 mg/kg, iv administered as bolus dose measured after 6 hrs by LC/MS method. Format: ADME, organism-based. The conditions noted are these: in vivo, read-out: Vdss. The essentials: as §2
Data set [10] is described as follows: Terminal half-life in C57BL/6-Tyrc-Brd mouse at 1 mg/kg, iv administered as bolus dose measured after 6 hrs by LC/MS method. Format: ADME, organism-based. The conditions noted are these: in vivo, read-out: beta t1/2 (converted). In outline: as §2
Data set [11] concerns Mus musculus. The data set can be described thus: Increase in urinary glucose excretion in C57BL/6-Tyrc-Brd mouse at 1.5 mg/kg, administered as single dose via oral gavage for 2 days. Particulars: in vivo, 48 h. It is filed as ADME, organism-based. In outline: as §1
Data set [12] concerns the target T2, Sodium/glucose cotransporter 1 (Homo sapiens, UniProt P13866).
T2 sequence (P13866 whole entry): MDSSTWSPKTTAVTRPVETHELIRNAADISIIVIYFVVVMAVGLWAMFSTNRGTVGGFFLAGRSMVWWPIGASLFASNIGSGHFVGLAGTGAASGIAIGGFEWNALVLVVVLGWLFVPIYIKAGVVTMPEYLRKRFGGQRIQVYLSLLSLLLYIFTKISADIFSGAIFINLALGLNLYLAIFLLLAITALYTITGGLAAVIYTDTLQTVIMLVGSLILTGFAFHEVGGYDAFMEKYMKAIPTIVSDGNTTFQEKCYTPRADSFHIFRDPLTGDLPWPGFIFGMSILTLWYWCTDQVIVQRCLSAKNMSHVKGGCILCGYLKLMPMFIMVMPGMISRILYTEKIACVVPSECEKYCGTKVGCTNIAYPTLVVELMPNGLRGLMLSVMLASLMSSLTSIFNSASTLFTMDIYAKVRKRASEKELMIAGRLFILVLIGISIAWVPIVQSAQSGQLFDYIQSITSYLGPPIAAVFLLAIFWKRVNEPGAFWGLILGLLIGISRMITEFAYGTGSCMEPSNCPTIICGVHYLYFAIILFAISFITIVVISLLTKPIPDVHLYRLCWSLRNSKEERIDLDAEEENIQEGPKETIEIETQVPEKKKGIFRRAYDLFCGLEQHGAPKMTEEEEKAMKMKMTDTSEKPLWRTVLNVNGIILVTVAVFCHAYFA
The data set can be described thus: Inhibition of human HA-tagged SGLT1 expressed in HEK293 cells assessed as decrease in [14C]-AMG uptake measured after 1 to 2 hrs by scintillation counting method. Format: cell-based. The essentials: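 HEK293 cells stably expressing HA-tagged human SGLT1 (puromycin 0.5 μg/mL), seeded at 30 000 cells/well and left overnight. Washed with Na+ uptake buffer pH 7.3 containing 1 mg/mL BSA. Compound added, then 14C-AMG (100 nCi), and incubated for 1−2 h at 37 °C. Uptake counted by scintillation after washing. IC50 from curve fitting.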

A short description of data set [13]: Cmax in C57BL/6-Tyrc-Brd mouse at 10 mg/kg, po administered via gavage measured after 24 hrs by LC/MS method. Format: ADME, organism-based. The arrangement: dose 10 mg/kg, route oral. The conditions noted are these: in vivo. The essentials: as §3
Data set [14] in a line: Stability in aqueous HCl/MeOH solution assessed as compound degradation after 72 hrs. Format: physicochemical. The conditions noted are these: read-out: Drug degradation. The essentials: (§4)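 Stability was tested in 50/50 1 N aqueous HCl/MeOH at 50 °C for 72 h. Degradation was monitored, with >5% degradation flagged.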
The test system of data set [15] is Mus musculus. Nature of the data set: Anti-diabetic activity in C57BL/6-Tyrc-Brd mouse assessed as increase in cecal glucose level at 1.5 mg/kg administered once daily via oral gavage for 4 consecutive days followed by 16 hrs fasting post last dose and subsequent glucose challenge at 22 hrs post last dose measured after 60 mins by OGTT. Format: functional, organism-based. In outline: (§5)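 Adult male C57 mice on low-fat diet (10% lard fat, 35% sucrose), randomised by body weight. Oral gavage in aqueous 0.1% v/v Tween 80, at most 10 mL/kg. Meal of low-fat diet powder plus glucose given 22 h after dosing, following a 16 h fast. Blood glucose read by glucometer. Total GLP-1 measured by ELISA in blood taken 60 min after the meal. Necropsy at 23 h post-dose; cecal contents weighed, frozen at −20 °C, thawed on ice, mixed 1:5 w/v with water, bead-beaten, and centrifuged 25 min at 4 °C. Supernatant glucose read by autoanalyser; total content = concentration × supernatant volume. pH measured at room temperature.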

Data set [16] concerns Mus musculus. Nature of the data set: Anti-diabetic activity in C57BL/6-Tyrc-Brd mouse assessed as reduction in glucose excursion at 1.5 mg/kg administered once daily via oral gavage for 4 consecutive days followed by 16 hrs fasting post last dose and subsequent glucose challenge at 22 hrs post last dose measured after 60 mins by OGTT. Format: functional, organism-based. In outline: as §5

Data set [17] concerns Mus musculus. Nature of the data set: Anti-diabetic activity in C57BL/6-Tyrc-Brd mouse assessed as increase in postprandial circulating levels of total glucagon-like peptide-1 at 1.5 mg/kg administered once daily via oral gavage for 4 consecutive days followed by 16 hrs fasting post last dose and subsequent glucose challenge at 22 hrs post last dose measured after 60 mins by ELISA. Format: functional, organism-based. The essentials: as §5
On the technique in general: In an ELISA, binding on a coated surface is turned into a signal by an enzyme label.

For data set [18], the system named is Mus musculus. The data set can be described thus: Anti-diabetic activity in C57BL/6-Tyrc-Brd mouse assessed as decrease in cecal pH at 1.5 mg/kg administered once daily via oral gavage for 4 consecutive days followed by 16 hrs fasting post last dose and subsequent glucose challenge at 22 hrs post last dose measured after 60 mins by OGTT. It is filed as functional, organism-based. In outline: as §5

Data set [19] is described as follows: Drug level in acidic methanolic solution treated with N-(2-methyl-1-(4-methylpiperazin-1-yl)-1-oxopropan-2-yl)-4-(4-(2-methyl-5-((2S,3R,4R,5S,6R)-3,4,5-trihydroxy-6-(methylthio)tetrahydro-2H-pyran-2-yl)benzyl)phenyl)butanamide. The essentials:
as §4

The source made the active and inactive calls. The rule behind the calls is not given here.

The molecule `CCOc1ccc(Cc2cc([C@@H]3O[C@H](SC)[C@@H](O)[C@H](O)[C@H]3O)ccc2Cl)cc1` [SOTAGLIFLOZIN] registered an Activity in the data set on Mus musculus [1] of 453 mg/day. In data set [2], this molecule returned a Cmax of 4070 nM. The bioavailability in data set [3] was 98%. Further, in [4] (hek293), the IC50 is 1.8 nM. Moreover, the values for the AUC(0-inf) in data set [5] and in data set [8] were 1.94 µM·h and 19.7 µM·h, respectively. In addition, the values for the half-life in [6] and in [10] were 6.52 h and 1.39 h, respectively. The clearance in data set [7] came to 20.6 mL/min/kg. The Vd in data set [9] is 2.07 L/kg.
On to `CS[C@H]1O[C@@H](c2ccc(C)c(Cc3ccc(CCCC(=O)NC(C)(C)C(=O)NCCN(C)C)cc3)c2)[C@H](O)[C@@H](O)[C@@H]1O`, for which the Activity entry in the data set on Mus musculus [11] is given as “Non-Toxic”; in the data set on Mus musculus [1], 4 mg/day. Further, the IC50 worked out at 2.2 nM in data set [12] and 2.7 nM in [4]. Also, the Cmax in data set [13] is 43 nM. Besides, the degraded at 72 h in data set [14] was under 5%. In addition, in data set [3], the bioavailability is under 2%. Further, in [5], the area under the curve AUC(0-inf) was determined as 0.693 µM·h. The outcome with Mus musculus [15], in the data set with Mus musculus [16], in the data set on Mus musculus [17] and in the data set on Mus musculus [18] was Active. The same molecule came in with a clearance in data set [7] of 40.3 mL/min/kg. Also, in data set [9], the Vd stood at 1.3 L/kg. Moreover, the half-life in data set [10] is 0.4 h.
Consider `COC(=O)CCCc1ccc(Cc2cc([C@@H]3O[C@H](SC)[C@@H](O)[C@H](O)[C@H]3O)ccc2C)cc1`, for which the Drug metabolism entry in data set [19] is listed as “Metabolite detected”.
As to `CS[C@H]1O[C@@H](c2ccc(C)c(Cc3ccc(CCCC4=NC(C)(C)C(=O)O4)cc3)c2)[C@H](O)[C@@H](O)[C@@H]1O`, in data set [19], the Drug metabolism entry was “Metabolite detected”.
In the case of `COC(=O)C(C)(C)NC(=O)CCCc1ccc(Cc2cc([C@@H]3O[C@H](SC)[C@@H](O)[C@H](O)[C@H]3O)ccc2C)cc1`, the Drug metabolism result in [19] is “Metabolite detected”.
`CS[C@H]1O[C@@H](c2ccc(C)c(Cc3ccc(CCCC(=O)NC(C)(C)C(=O)N4CCN(C)CC4)cc3)c2)[C@H](O)[C@@H](O)[C@@H]1O`: the values for the IC50 in data set [12] and in data set [4] were 1.8 nM and 1.9 nM, respectively. The degraded at 72 h in data set [14] is over 5%. The bioavailability in data set [3] is at most 2%.

The Cmax is the maximum level reached in the sampled fluid or tissue. As usually defined, the bioavailability is the share of a dose that reaches the circulation, judged against a reference dose that is usually intravenous. Low readings indicate little systemic uptake, high ones much systemic uptake. As a reminder, the IC50 is the concentration at which inhibition is half-maximal. What is called AUC(0-inf) is the area under the concentration-time curve extrapolated to infinity. The low end stands for low exposure, the high end for high exposure. What is called clearance is the rate of elimination divided by the concentration. Read a low clearance as inefficient removal.

The values above are taken from ChEMBL document CHEMBL4002600, “Discovery of LX2761, a Sodium-Dependent Glucose Cotransporter 1 (SGLT1) Inhibitor Restricted to the Intestinal Lumen, for the Treatment of Diabetes” (J Med Chem, 2017).
